Experimental data as given in ChEMBL document CHEMBL4052623, “Synthesis and antiproteasomal activity of novel O-benzyl salicylamide-based inhibitors built from leucine and phenylalanine” (Eur J Med Chem, 2017).
pIC50: −log10 of the molar value. Activity calls are given as the source filed them. No cut-off for these calls is given here.

Tests used:
K562 = experiment: Antiproliferative activity against human K562 cells after 72 hrs by calcein AM staining based fluorescence assay; format: functional; details: K562, 72 h
How it was run: (§1)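 Cells treated with three-fold compound dilutions in triplicate for 72 h. Calcein AM added afterwards and live-cell fluorescence read at 485/538 nm (ex/em). GI50, the concentration lethal to 50% of tumour cells, calculated from dose-response curves.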

CCRF-CEM = experiment: Antiproliferative activity against human CEM cells after 72 hrs by calcein AM staining based fluorescence assay; format: functional; how it was run: as §1
U-266 [1] = experiment: Antiproliferative activity against human U266 cells after 72 hrs by calcein AM staining based fluorescence assay; format: functional; details: U-266, 72 h; how it was run: as §1
[2] = target: T1, Proteasome Macropain subunit MB1 (Homo sapiens, UniProt P28074); experiment: Inhibition of chymotrypsin-like activity of 26S proteasome beta 5 subunit in human U266 cells using Suc-LLVY-aminoluciferin as substrate after 1 hr by Proteosome-Glo luminescence assay; format: cell-based
T1 sequence (P28074 whole entry): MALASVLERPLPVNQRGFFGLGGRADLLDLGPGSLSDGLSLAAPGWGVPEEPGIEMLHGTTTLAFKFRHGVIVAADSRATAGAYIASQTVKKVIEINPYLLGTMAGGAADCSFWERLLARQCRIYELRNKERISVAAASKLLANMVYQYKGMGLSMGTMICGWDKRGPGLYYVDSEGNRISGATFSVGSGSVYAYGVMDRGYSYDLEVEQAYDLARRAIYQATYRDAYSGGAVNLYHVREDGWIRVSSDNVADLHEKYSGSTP
How it was run: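 U266 multiple myeloma cells plated at 20,000 cells/well and exposed to varying compound concentrations for 1 h at 37 °C, in duplicate. 26S proteasome activity measured immediately as luciferase-coupled hydrolysis of the β5 substrate Suc-LLVY-aminoluciferin (Proteasome-Glo), read by luminescence. Activity normalised to untreated cells; IC50 derived from dose-response curves.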

[3] = target: T2, Proteasome Macropain subunit MB1 (Homo sapiens) (UniProt P28074); experiment: Inhibition of chymotrypsin like activity of 26S proteasome beta 5 subunit in human U266 cells assessed as residual activity using N-Suc-LLVY-AMC as substrate at 10 uM preincubated for 1 hr followed by substrate addition and measured after 4 hrs by fluorescence assay relative to control; format: cell-based
T2 sequence (whole entry): T1 sequence (P28074 whole entry)

[4] = target: T3, Proteasome component C5 (Homo sapiens) (UniProt P20618); experiment: Inhibition of caspase like activity of 26S proteasome beta 1 subunit in human U266 cells assessed as residual activity using […] as substrate at 10 uM preincubated for 1 hr followed by substrate addition and measured after 4 hrs by fluorescence assay relative to control; format: cell-based
T3 sequence (whole entry): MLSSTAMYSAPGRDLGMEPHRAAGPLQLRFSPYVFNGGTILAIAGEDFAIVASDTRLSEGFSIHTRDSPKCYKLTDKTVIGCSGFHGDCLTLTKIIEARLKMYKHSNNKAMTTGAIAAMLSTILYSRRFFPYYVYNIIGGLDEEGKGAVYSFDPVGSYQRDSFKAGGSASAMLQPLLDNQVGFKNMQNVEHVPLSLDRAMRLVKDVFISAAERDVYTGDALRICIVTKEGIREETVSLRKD

[5] = target: Proteasome Macropain subunit (Homo sapiens) (UniProt P49721); experiment: Inhibition of trypsin like activity of 26S proteasome beta 2 subunit in human U266 cells assessed as residual activity using […] as substrate at 10 uM preincubated for 1 hr followed by substrate addition and measured after 4 hrs by fluorescence assay relative to control; format: cell-based
Chain of Proteasome Macropain subunit (Homo sapiens) (P49721 whole entry, the tested form may be a part): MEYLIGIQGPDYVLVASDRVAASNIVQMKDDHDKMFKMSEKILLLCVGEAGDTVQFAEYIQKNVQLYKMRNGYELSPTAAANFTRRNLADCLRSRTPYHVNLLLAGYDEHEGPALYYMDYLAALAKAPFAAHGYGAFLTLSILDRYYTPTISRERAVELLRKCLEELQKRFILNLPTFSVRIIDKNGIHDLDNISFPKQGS

Homo sapiens [6] = organism: Homo sapiens; experiment: Inhibition of proteasome in human U2OS cells stably expressing GFP fused to short degron assessed as increase in GFP accumulation pre-incubated for 1 hr and measured after 9 hrs by live-cell imaging microscopy; format: cell-based
Homo sapiens [7] = organism: Homo sapiens; experiment: Inhibition of proteasome in human U266 cells assessed as increase in accumulation of polyubiquitinated proteins by Western blot analysis; format: cell-based; details: TDE = time-dependent effect
How it was run: (§2)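 Treated U266 cells harvested in Laemmli sample buffer. Proteins separated by SDS-PAGE and electroblotted to nitrocellulose. Membranes blocked, probed overnight with specific primary antibodies, then detected with peroxidase-conjugated secondary antibodies.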

U-266 [8] = experiment: Induction of apoptosis in human U266 cells assessed as caspase-7 cleavage at 250 nM after 16 to 24 hrs by Western blot method; format: functional, cell-based; how it was run: as §2
U-266 [9] = experiment: Effect on alpha-tubulin protein levels in human U266 cells at 250 nM after 2 to 24 hrs by Western blot analysis; format: ADME, cell-based; details: u-266, 0.25 µM; how it was run: as §2
Homo sapiens [10] = organism: Homo sapiens; experiment: Inhibition of proteasome in human U2OS cells stably expressing GFP fused to short degron assessed as increase in GFP accumulation at 200 nM […] by live-cell imaging microscopy; format: cell-based
Homo sapiens [11] = organism: Homo sapiens; experiment: Inhibition of proteasome in human U266 cells assessed as increase in accumulation of polyubiquitinated proteins at 250 nM by Western blot analysis; format: cell-based; details: TDE = time-dependent effect; how it was run: as §2
U-266 [12] = experiment: Induction of apoptosis in human U266 cells assessed as increase in caspase-3/7 activity using Ac-DEVD-AMC as substrate at 250 nM by fluorescence assay; format: functional, cell-based; details: TDE = time-dependent effect
How it was run: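 Homogenates clarified at 10,000 × g for 30 min at 4 °C and protein-equalised. Lysates incubated with 100 µM Ac-DEVD-AMC in pH 7.3 PIPES/EGTA/MgCl2/DTT buffer. Fluorescence read at 355/460 nm and normalised to untreated control.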

U2OS [13] = experiment: Cytotoxicity against human U2OS cells at 6.25 uM after 16 hrs by live-cell imaging microscopic analysis; format: cell-based
How it was run: (§3)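 U2OS degron-GFP cells plated at 10,000 cells/well and treated with a range of compound concentrations. Proliferation followed by live-cell time-lapse imaging as percent confluence (occupied image area) over time, up to 72 h.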

U2OS [14] = experiment: Antiproliferative activity against human U2OS cells up to 1 uM after 24 hrs by live-cell imaging microscopic analysis; format: functional, cell-based; how it was run: as §3
U2OS [15] = experiment: Antiproliferative activity against human U2OS cells at 200 nM after 72 hrs by live-cell imaging microscopic analysis; format: functional, cell-based; how it was run: as §3
U2OS [16] = experiment: Antiproliferative activity against human U2OS cells up to 1 uM after 48 hrs by live-cell imaging microscopic analysis; format: functional, cell-based; how it was run: as §3
U-266 [17] = experiment: Induction of apoptosis in human U266 cells assessed as PARP1 cleavage at 250 nM after 16 to 24 hrs by Western blot method; format: functional, cell-based; how it was run: as §2
U-266 [18] = experiment: Effect on beta-actin protein levels in human U266 cells at 250 nM after 2 to 24 hrs by Western blot analysis; format: ADME, cell-based; details: u-266, 0.25 µM; how it was run: as §2
Homo sapiens [19] = organism: Homo sapiens; experiment: Inhibition of proteasome in human U266 cells assessed as increase in p27KIP level up to 24 hrs by Western blot method; format: cell-based; how it was run: as §2
U-266 [20] = experiment: Induction of apoptosis in human U266 cells assessed as downregulation of Mcl-1 level at 250 nM after 16 to 24 hrs by Western blot method; format: functional, cell-based; how it was run: as §2

Compound | GI50 (K562) | GI50 (CCRF-CEM) | pIC50 [2] | Activity [3] | Activity [4] | Activity [5] | GI50 (U-266 [1]) | inhibition (Homo sapiens [6]) | also measured
CC(C)C[C@H](NC(=O)c1cc(Cl)ccc1O)C(=O)N[C@@H](Cc1ccccc1)C(=O)N[C@H](C=O)Cc1ccccc1 | 6.9 µM | 2.3 µM | 6.13 | 71.7% | 73.5% | 84.2% | 2.23 µM | Dose-dependent effect | –
CC(C)C[C@H](NC(=O)c1cc(Cl)ccc1OCc1ccccc1)C(=O)N[C@@H](Cc1ccccc1)C(=O)N[C@H](C=O)Cc1ccccc1 | 1.45 µM | 0.44 µM | 6.96 | 25.8% | > 100% | 47.2% | 0.4 µM | Dose-dependent effect | –
CC(C)C[C@H](NC(=O)c1cc(Cl)ccc1OCc1ccccc1)C(=O)N[C@@H](Cc1ccccc1)C(=O)NC(C=O)Cc1ccccc1 (some centres undefined) | 1.28 µM | 0.4 µM | 6.77 | 29.1% | > 100% | 62.3% | 0.46 µM | Dose-dependent effect | –
CC(C)C[C@H](NC(=O)[C@H](Cc1ccccc1)NC(=O)c1cnccn1)B(O)O [BORTEZOMIB] | 0.007 µM | 0.001 µM | – | 1.5% | 0% | 86.1% | 0.001 µM | – | inhibition (Homo sapiens [7]): Tde
CC(C)C[C@@H](C=O)NC(=O)[C@H](Cc1ccccc1)NC(=O)[C@H](CC(C)C)NC(=O)c1cc(Cl)ccc1O | 2.1 µM | 0.78 µM | 6.63 | 27.9% | 28.9% | 72.6% | 0.67 µM | Dose-dependent effect | –
CC(C)C[C@H](NC(=O)c1cc(Cl)ccc1OCc1ccccc1)C(=O)N[C@@H](CC(C)C)C(=O)NC(C=O)Cc1ccccc1 (some centres undefined) | 1.05 µM | 0.79 µM | 6.71 | 27.9% | 66.2% | 48.4% | 0.54 µM | Dose-dependent effect | –

The next lines start with results.

GI50 (K562) | GI50 (CCRF-CEM) | pIC50 [2] | Activity [3] | Activity [4] | Activity [5] | Compound | GI50 (U-266 [1]) | inhibition (Homo sapiens [6]) | also measured
0.57 µM | 0.28 µM | 7.05 | 13.4% | 74.6% | 81.8% | CC(C)CC(C=O)NC(=O)[C@H](Cc1ccccc1)NC(=O)[C@H](CC(C)C)NC(=O)c1cc(Cl)ccc1OCc1ccccc1 (some centres undefined) | 0.15 µM | Dose-dependent effect | Activity (U-266 [8]): Active; Activity (U-266 [9]): Non-Toxic; inhibition (Homo sapiens [10]): Active; inhibition (Homo sapiens [11]): Tde; Activity (U-266 [12]): Tde; Activity (U2OS [13]): Toxic; Activity (U2OS [14]): inactive; Activity (U2OS [15]): inactive; Activity (U2OS [16]): Active; Activity (U-266 [17]): Active; Activity (U-266 [18]): Non-Toxic; inhibition (Homo sapiens [19]): Dose-dependent effect; Activity (U-266 [20]): Active
0.61 µM | 0.49 µM | 7.00 | 10.4% | 39.2% | 64.2% | CC(C)CC(C=O)NC(=O)[C@H](CC(C)C)NC(=O)[C@H](CC(C)C)NC(=O)c1cc(Cl)ccc1OCc1ccccc1 (some centres undefined) | 0.29 µM | Dose-dependent effect | –
1.04 µM | 0.43 µM | 7.17 | 10.6% | 40.2% | 42.5% | CC(C)C[C@@H](C=O)NC(=O)[C@H](Cc1ccccc1)NC(=O)[C@H](CC(C)C)NC(=O)c1cc(Cl)ccc1OCc1ccccc1 | 0.17 µM | Dose-dependent effect | –
